SMILES strings stand for the structures. The whole screen tested about 200,000 compounds, of which about 2,000 (1%) were called active.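 The calls were made as follows: active = inhibition above the campaign mean inhibition of all tested compounds plus 3 SD (cut at about 20% in these data); inactive = the rest.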 Only a selection was taken, and actives are over-represented in it overall.

The target in the test is Neuropeptide Y receptor type 1 (Homo sapiens) (UniProt P25929). The test is described as follows: NPY-Y1 receptor antagonists, primary screen, cell-based (AID 1040).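 Also: 0% = DMSO wells given NPY plus isoproterenol and 100% = isoproterenol alone without NPY.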 The note with it: HEK293-CNG Y1 cells, membrane potential fluorescence; at 3.6 µM; stronger effect = higher value; NPY at EC95, then isoproterenol. In a few lines: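 Material: Y1- and CNG-channel-expressing HEK293 cells / Probe or stimulus: NPY 25 nM then isoproterenol 1 µM plus Ro 20-1724 25 µM / Doses: 3.6 µM single dose, DMSO 0.4% / Schedule: compound incubation 1 h at room temperature, readout 45 min post-stimulation / Signal: membrane potential fluorescence / Benchmarks: isoproterenol-only wells as full block versus NPY-plus-isoproterenol wells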
Chain of Neuropeptide Y receptor type 1 (Homo sapiens) (P25929 whole entry, looked up): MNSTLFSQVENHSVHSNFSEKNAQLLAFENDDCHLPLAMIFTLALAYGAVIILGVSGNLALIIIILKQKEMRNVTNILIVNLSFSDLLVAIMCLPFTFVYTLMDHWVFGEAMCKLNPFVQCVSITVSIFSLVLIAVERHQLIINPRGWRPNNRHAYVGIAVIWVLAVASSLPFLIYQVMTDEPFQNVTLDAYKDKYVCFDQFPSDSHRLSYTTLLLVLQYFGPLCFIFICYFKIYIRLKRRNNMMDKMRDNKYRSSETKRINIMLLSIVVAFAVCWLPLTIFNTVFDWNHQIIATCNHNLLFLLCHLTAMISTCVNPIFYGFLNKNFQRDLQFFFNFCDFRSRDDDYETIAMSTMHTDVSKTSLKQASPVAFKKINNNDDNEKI
Take `Cc1ccc(C)c(NC(=S)NCC(c2cccnc2)N2CCOCC2)c1` (centres undefined): the inhibition (in general, the relative decrease from the control value, in per cent) was 0.28% (inactive).
`COc1cc2c(C(=O)N3CCN(C)CC3)c(CSc3ccccc3)n(C)c2cc1Br`: the inhibition is 23.3% (active).
For the compound `O=C(Cc1coc2ccc3ccccc3c12)NCc1cccs1`, the inhibition is 1.1% (inactive).
For the compound `Nc1ccc(Cl)c(S(=O)(=O)Nc2ccccc2Cl)c1`, the inhibition is -0.95% (inactive).
`O=C(Nc1ccc(N2C(=O)c3cccc4cccc(c34)C2=O)cc1)c1ccc(N2CCCCC2)c([N+](=O)[O-])c1`: the inhibition is -0.12% (inactive).
For `CN(Cc1ccccc1)Cc1ccccc1F`, the inhibition was 0.6% (inactive).
To `CCOCCCNCc1cc(Br)ccc1OCC` belongs 11.8% (inactive); to `O=c1c2ccccc2nc2n1C1(CCCCC1)Cc1ccccc1-2`, 32% (active).
With `Cc1ccccc1Nc1scc(-c2ccc(Br)cc2)[n+]1-c1ccccc1C`, the inhibition is 31.6% (active).
For `COc1ccccc1CNC(=O)C1CCN(c2nc3ccccc3o2)CC1`, the inhibition was -3.62% (inactive).
As for `COc1ccccc1NC(=O)CCCc1c[nH]c2ccccc12`, the figure is 11.1% (inactive); as for `COc1ccc(OC)c(NC(=O)CSc2nc(N)c(-c3ccccc3)c(=O)[nH]2)c1`, 30.3% (active).
As to `CCOC(=O)N1CCN(C(=S)Nc2ccc(C)cc2C)CC1`, the inhibition is 3.77% (inactive).
With `S=c1[nH]nc(Nc2ccccc2)s1`, the inhibition was 7.84% (inactive).
As for `CC[C@H](C)[C@@H](C(=O)N1CCNCC1)n1cc([C@@H](N)Cc2ccc(O)cc2)nn1`, the figure is 4.22% (inactive); as for `COc1ccc(CC(=O)Nc2ccccc2NC(=O)c2ccco2)cc1OC`, 0.93% (inactive).
As for `CCCOc1ccc2c3c(c(=O)oc2c1OCCC)CCC3`, the figure is 21.1% (active).
`Cc1ccc(-n2nc3ccc(NC(=O)/C=C/c4ccco4)cc3n2)cc1C`: the inhibition is 6.59% (inactive).
On to `COc1ccc(C2Nc3ccccc3C(=O)N2Cc2ccccc2)cc1Cn1nnc2ccccc21` (centres undefined), for which the inhibition was 27.9% (active).
For the compound `COc1ccc(C)cc1-n1nnnc1SCc1nc2ccccc2c(=O)[nH]1`, the inhibition is -0.32% (inactive).
As for `CC(NC(=S)NC1CCCCC1)C(c1ccccc1)N1CCOCC1` (centres undefined), the figure is 0.27% (inactive).
`CN(C)S(=O)(=O)c1cccc(NC(=O)COC(=O)c2cc(=O)[nH]c(=O)[nH]2)c1`: the inhibition was 0.75% (inactive).
To `Cc1ccc(CNC(=O)C2CCCN(S(C)(=O)=O)C2)cc1` (centres undefined) belongs 0.15% (inactive); to `Cc1cccc(C(=O)Nc2ccccc2N2CCN(c3ccc(F)cc3)CC2)c1`, 6.05% (inactive).
As for `O=C(CSc1cccc[n+]1[O-])c1ccc(Cl)cc1`, the inhibition was 0.77% (inactive).
To `O=C(CC1NCCNC1=O)Nc1cc(Cl)cc(Cl)c1` (centres undefined) belongs 0.62% (inactive); to `COc1ccc(C2CC(=O)Nc3sc(=N)c4c(N)c(C#N)c(N)nc4c32)cc1OC` (centres undefined), 60.1% (active); to `COc1ccccc1C(=O)Nc1ccc(NC(=O)c2ccco2)c(C)c1`, 2.31% (inactive).
Regarding `c1ccc(-c2nnc(N3CCOCC3)c3ccccc23)cc1`, the inhibition was -0.9% (inactive).
On to `O=S(=O)(Nc1ccc2cn[nH]c2c1)c1ccccc1`, for which the inhibition was -1.06% (inactive).
Consider `O=C(CN1CCN(C(=O)c2ccco2)CC1)Nc1ccc2c(c1)OCO2`, for which the inhibition was 0.97% (inactive).
For `C/C=C/c1ccc(OCC(O)CN2CCCCCCC2)c(OC)c1` (centres undefined), the inhibition was 16.4% (inactive).
Consider `Cc1cccc(OCCC(=O)Nc2cc(S(=O)(=O)N3CCCCC3)ccc2N2CCOCC2)c1`, for which the inhibition is 2.92% (inactive).
`O=C(NNC1=C(C(=O)C(F)(F)F)CCC1)c1ccncc1`: the inhibition is 0.61% (inactive).
Regarding `Clc1ccc(-c2cc(COc3ccccc3)no2)cc1Cl`, the inhibition is 5% (inactive).
`CCN1CCN(c2ccc([N+](=O)[O-])cc2C(=O)c2ccc(Cl)cc2)CC1`: the inhibition is 36.6% (active).
In the case of `CN(C)CCNC(=O)Cc1ccc([N+](=O)[O-])cc1`, the inhibition was -2.56% (inactive).
As to `CCN1CCN(C(C(=O)NC2CCCC2)c2cc3c(cc2[N+](=O)[O-])OCO3)CC1` (centres undefined), the inhibition was -0.35% (inactive).
As for `O=C(NCCNc1ccc([N+](=O)[O-])cc1)c1cccc2c(Br)cccc12`, the figure is 10.2% (inactive).
Consider `O=C(CCCn1c(SCC(=O)c2ccc(F)cc2)nc2ccccc2c1=O)NCc1ccco1`, for which the inhibition was 3.6% (inactive).
In the case of `Cc1ccc(O)c(CCc2ccccc2)n1`, the inhibition was 1.07% (inactive).
Turning to `Cc1c(Cl)c([N+](=O)[O-])nn1CCCC(=O)NC(C)c1ccccc1` (centres undefined), the inhibition was 1.69% (inactive).
Regarding `COc1ccc(C)c(Cn2c(-c3nonc3N)nc3ccccc32)c1`, the inhibition is 20.2% (active).
To `C=CCn1c(CNC(=O)c2ccco2)nnc1SCC(=O)c1ccc(OC)cc1` belongs 0.4% (inactive).
As to `C(=C\c1ccccc1)/CSc1nnc(-c2cccnc2)n1Cc1ccco1`, the inhibition is 9.54% (inactive).
As for `O=C(CN1CCN(c2ncc(C(F)(F)F)cc2Cl)CC1)Nc1ccc2c(c1)OCO2`, the inhibition is 23.8% (active).
As for `CC1CCCN(CCOCCOc2ccccc2-c2ccccc2)C1` (centres undefined), the figure is 12.5% (inactive); as for `c1ccc(-c2cc(N3CCCCC3)c3ccccc3n2)cc1`, 15.9% (inactive).
Regarding `Cc1cc2c(c(=O)n1C)C(C(C)C)C(C#N)=C(N)O2` (centres undefined), the inhibition was 9.44% (inactive).
As to `CCCC(=O)Nc1ccc(Cl)c(NC(=O)c2ccc(Br)o2)c1`, the inhibition was -1.88% (inactive).
`CCOP(=O)(OCC)C(Nc1cccc(C)c1)c1ccc(F)cc1` (centres undefined): the inhibition is 6.17% (inactive).
`O=C(/C=C/c1ccco1)Nc1cccc(-c2nc3ccccc3[nH]2)c1`: the inhibition was 20.3% (active).
As for `Cc1cccc(C)c1OCC(=O)NC(Cc1c[nH]c2ccccc12)C(=O)O` (centres undefined), the figure is 6.9% (inactive); as for `O=C(CCCNS(=O)(=O)c1cccc2nsnc12)NCCN1CCN(c2ccccc2F)CC1`, 1.63% (inactive); as for `CCOC(=O)Nc1ccccc1N1C(=O)c2ccccc2C1=O`, -3.15% (inactive).
To `O=C(O)CCC(=O)Nc1nc2ccc([N+](=O)[O-])cc2s1` belongs -1.24% (inactive).
Take `Cc1cccc(OCC(=O)Nc2ccccc2F)c1`: the inhibition was 5.47% (inactive).
`CCc1cc2c(NC3CCCC3)ncnc2s1`: the inhibition was -1.37% (inactive).
Take `COc1ccc2oc(=O)c(C(=O)N3CCCC3)cc2c1`: the inhibition is 1% (inactive).
As to `C=CCOC(=O)C1=C(C)OC(N)=C(C#N)C1c1ccc(F)cc1` (centres undefined), the inhibition was -1.17% (inactive).
On to `COCCn1c(-c2ccc(OC)c(OC)c2)nc2ccccc21`, for which the inhibition is 1.65% (inactive).
As to `Cc1nc(Cl)c2oc3ccccc3c2n1`, the inhibition was 3.46% (inactive).
For `COC(=O)Nc1sc2nc(C)cc(C)c2c1-n1cccc1`, the inhibition was 0.35% (inactive).
Turning to `COC(=O)c1ccc(COC(=O)c2cnccn2)cc1`, the inhibition was -0.5% (inactive).
For the compound `CCOC(=O)C1CCCN(C(=O)COc2ccc(N(C)S(=O)(=O)c3ccc(C)cc3)cc2)C1` (centres undefined), the inhibition is 2% (inactive).
For `O=C(CN1C(=O)NC(Cc2ccccc2)(Cc2ccccc2)C1=O)NCC1CCCCC1`, the inhibition was 68.1% (active).
To `O=C(Nc1ccc2ccccc2c1)/C(=C/c1cccc(Br)c1)NC(=O)c1ccco1` belongs 7.08% (inactive).
Regarding `OCCC1CN(Cc2cccc(OC3CCCC3)c2)CCN1Cc1ccsc1` (centres undefined), the inhibition is 7.81% (inactive).
As for `O=C(CN1CCN(CC(=O)Nc2ccc3c(c2)OCO3)CC1)Nc1ccc(F)cc1`, the inhibition is -3.14% (inactive).
Take `N=c1n(CCc2ccccc2)c2ccccc2n1Cc1ccccc1F`: the inhibition is 24.2% (active).
Take `Cc1cc(C)c(NC(=O)C[N+](C)(C)CC(O)COc2cccc3ccccc23)c(C)c1` (centres undefined): the inhibition is -12.8% (inactive).
As for `CC(=O)c1cnc(SCC(=O)O)nc1C`, the figure is -4% (inactive).
Take `CCC(=O)Nc1ccc(S(=O)(=O)NCC2CCCO2)cc1` (centres undefined): the inhibition is -5.94% (inactive).
Regarding `O=c1[nH]c2ccccc2s1`, the inhibition is 1.2% (inactive).
To `O=[N+]([O-])c1ccc(N2CCN(S(=O)(=O)c3ccccc3)CC2)cc1N1CCc2ccccc2C1` belongs 4.34% (inactive); to `CCS(=O)(=O)n1nc(-c2ccccc2)nc1SCc1ccccc1`, 28.2% (active); to `Cc1cccc(NC(=S)NC23CN4CN(CN(C4)C2)C3)c1`, -0.45% (inactive).
Consider `CC(C)Oc1ccccc1C(=O)NC(CO)C(=O)O` (centres undefined), for which the inhibition was -2.02% (inactive).
Turning to `O=C(CSc1nnnn1C1CCCC1)Nc1ccc2c(c1)OCCO2`, the inhibition is 22.9% (active).
With `Cc1ccc(COc2ccc(/C=N/NC(=O)CN3CCCCC3)cc2)cc1`, the inhibition was 16.6% (inactive).
For `COc1ccc(F)cc1C(=O)C1CCCN(C(=O)CCc2ccccn2)C1` (centres undefined), the inhibition is 6.35% (inactive).
For the compound `COC(=O)c1ccc(C(NC(=O)OCc2ccccc2)/C(C)=C/[C@@H](C)C(=O)NCc2ccc(OC)c(OC)c2)cc1` (some centres undefined), the inhibition is 21.5% (active).
As for `COc1ccc(CS(=O)/C(Cl)=C(/Cl)C(=O)Nc2ccc(OC)nc2)cc1` (centres undefined), the figure is 11.2% (inactive); as for `Cc1ccc2c(c1)C1CN(C)CCC1N2C(=S)Nc1ccc(Cl)cc1Cl` (centres undefined), 0.03% (inactive); as for `CC(=O)N1CC(C)c2scc(C)[n+]2-c2ccccc21` (centres undefined), 23.1% (active).
To `CC(=O)Oc1c(C(=O)c2nnc(C)o2)c(=O)n(Cc2ccccc2)c2ccccc12` belongs 1.05% (inactive); to `CCC(C)NC(=O)CN(C1CCCCC1)S(C)(=O)=O` (centres undefined), 0.13% (inactive).
For `OCCCN1c2ccccc2Nc2nnc(-c3ccccc3)cc21`, the inhibition is -7.91% (inactive).
In the case of `CC1CN(CCOc2ccccc2[N+](=O)[O-])CC(C)O1` (centres undefined), the inhibition is -1.43% (inactive).
As for `CCC1(C)Cc2c(sc3nc(SC)nc(N)c23)CO1` (centres undefined), the inhibition was -1.88% (inactive).
As for `O=C(NCCc1ccc2c(c1)OCCO2)c1cc2ccccc2o1`, the figure is 21.4% (active); as for `COc1cc(OC)nc(S(C)(=O)=O)n1`, -1.87% (inactive).
To `CCOc1cccc(OCCCOc2cccc3cccnc23)c1` belongs 1.99% (inactive).
Take `COc1ccc(-c2nnc(SCC(=O)c3ccc4c(c3)OCCO4)o2)cc1`: the inhibition was -4.74% (inactive).
On to `Cc1nc(-c2ccccc2)sc1C(=O)/C=C/c1ccccc1`, for which the inhibition is 21.8% (active).
As to `COc1ccc(C(=O)Nc2ccc(F)cc2F)cc1`, the inhibition is 6.11% (inactive).
As for `CSc1cccc(NC(=S)N(Cc2ccccc2)Cc2ccccn2)c1`, the inhibition is 5.5% (inactive).
With `Cc1ccc(-n2c(SCC(=O)Nc3ncc(Cl)cc3Cl)nc3ccccc32)cc1`, the inhibition is -2.49% (inactive).
As for `NS(=O)(=O)c1ccc(N=Cc2ccc(Br)s2)cc1`, the figure is 2.13% (inactive).

The record behind these values is PubChem BioAssay AID1040 (The Scripps Research Institute Molecular Screening Center, 2008).
